From ChEMBL document CHEMBL1275329, “Fruitful adrenergic α(2C)-agonism/α(2A)-antagonism combination to prevent and contrast morphine tolerance and dependence” (J Med Chem, 2010)
The source made the active and inactive calls. No cut-off for these calls is given here.

Key:
[1] = biological target: T1, Alpha-2C adrenergic receptor (Homo sapiens) (UniProt P18825); assay: Agonist activity at human Alpha-2C adrenoceptor expressed in CHO cells assessed as induction of extracellular acidification by microphysiometry relative to (-)noradrenaline; assay type: functional, cell-based
T1 sequence (whole entry): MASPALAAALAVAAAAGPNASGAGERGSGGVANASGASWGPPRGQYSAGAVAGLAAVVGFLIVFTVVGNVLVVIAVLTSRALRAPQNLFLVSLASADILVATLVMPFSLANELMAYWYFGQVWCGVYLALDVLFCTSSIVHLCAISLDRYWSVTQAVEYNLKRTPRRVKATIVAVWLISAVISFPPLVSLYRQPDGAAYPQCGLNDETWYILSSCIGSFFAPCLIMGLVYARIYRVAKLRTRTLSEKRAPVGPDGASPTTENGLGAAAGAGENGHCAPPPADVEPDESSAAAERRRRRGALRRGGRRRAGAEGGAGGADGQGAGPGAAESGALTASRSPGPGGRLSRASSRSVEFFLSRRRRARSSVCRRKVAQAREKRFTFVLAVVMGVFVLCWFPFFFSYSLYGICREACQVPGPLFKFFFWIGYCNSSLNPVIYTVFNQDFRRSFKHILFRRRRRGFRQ
How it was run: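 Cytosensor microphysiometry on CHO cells stably expressing one human α2-AR subtype, seeded at 3 × 10⁵ cells/cup and grown 24 h at 37 °C. Cells were perfused with bicarbonate-free DMEM and exposed to agonist for 4 min, with 30 min washes between exposures. The read-out is the change in acidification rate: peak after agonist minus the mean of three prior readings. […] Mean ± SEM, 3–6 experiments.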

[2] = biological target: T2, Alpha-2B adrenergic receptor (Homo sapiens) (UniProt P18089); conditions: CHO
T2 sequence (whole entry): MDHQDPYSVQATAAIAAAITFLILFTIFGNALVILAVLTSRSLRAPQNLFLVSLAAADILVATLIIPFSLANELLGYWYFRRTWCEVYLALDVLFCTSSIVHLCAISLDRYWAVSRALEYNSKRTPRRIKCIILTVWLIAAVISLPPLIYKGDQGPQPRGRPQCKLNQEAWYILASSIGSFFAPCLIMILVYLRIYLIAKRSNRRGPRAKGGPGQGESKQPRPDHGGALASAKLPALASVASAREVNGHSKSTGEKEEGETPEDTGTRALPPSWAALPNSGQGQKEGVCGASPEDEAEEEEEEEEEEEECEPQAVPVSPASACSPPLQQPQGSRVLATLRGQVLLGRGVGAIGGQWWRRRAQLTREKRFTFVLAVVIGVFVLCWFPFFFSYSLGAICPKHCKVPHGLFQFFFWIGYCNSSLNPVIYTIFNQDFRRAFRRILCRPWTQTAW

[3] = biological target: T3, Alpha-2A adrenergic receptor (Homo sapiens, UniProt P08913); assay: Displacement of [3H]RX821002 from human alpha2A adrenoceptor expressed in CHO cells; assay type: cell-based
T3 sequence (P08913 whole entry): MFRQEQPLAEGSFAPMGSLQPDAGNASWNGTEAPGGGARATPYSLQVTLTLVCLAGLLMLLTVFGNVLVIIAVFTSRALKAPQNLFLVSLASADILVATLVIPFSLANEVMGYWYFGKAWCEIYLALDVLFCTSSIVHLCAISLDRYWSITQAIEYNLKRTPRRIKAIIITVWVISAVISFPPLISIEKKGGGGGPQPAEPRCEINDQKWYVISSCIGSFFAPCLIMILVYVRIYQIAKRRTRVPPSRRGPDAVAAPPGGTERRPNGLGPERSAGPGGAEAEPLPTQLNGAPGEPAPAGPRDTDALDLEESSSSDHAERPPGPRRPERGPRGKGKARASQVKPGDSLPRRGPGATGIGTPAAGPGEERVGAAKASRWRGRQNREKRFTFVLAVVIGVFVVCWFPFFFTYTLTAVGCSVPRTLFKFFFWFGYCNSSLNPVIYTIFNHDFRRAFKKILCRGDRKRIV
How it was run: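 Crude membranes from CHO cells expressing human α2A-AR were incubated in Tris-Mg buffer (50 mM Tris-HCl, 0.5 mM MgCl₂, pH 7.5). Ki came from one- or two-site nonlinear regression and is given as pKi.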

[4] = biological target: T4, Alpha-2A adrenergic receptor (Homo sapiens) (UniProt P08913); assay: Antagonist activity at human alpha2A adrenoceptor expressed in CHO cells assessed as effect on agonist-induced extracellular acidification by microphysiometry; assay type: functional, cell-based
T4 sequence (whole entry): T3 sequence (P08913 whole entry)
How it was run: (§1)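 CHO cells stably expressing one human α2-AR subtype were run on the Cytosensor microphysiometer with bicarbonate-free DMEM perfusion. […] Kb = M/(concentration ratio − 1), where the ratio is EC50 with antagonist over EC50 without. Reported as pKb, mean ± SEM of 3–6 experiments.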

[5] = biological target: T5, Alpha-2B adrenergic receptor (Homo sapiens, UniProt P18089); assay: Displacement of [3H]RX821002 from human alpha2B adrenoceptor expressed in CHO cells; assay type: cell-based
T5 sequence (P18089 whole entry): T2 sequence (whole entry)
How it was run: (§2)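 Buffer was Tris-Mg (50 mM Tris-HCl, 0.5 mM MgCl2, pH 7.5), competitor 10^-9 to 10^-4 M, 30 min at room temperature. Bound ligand was filtered and counted. Ki by nonlinear one- or two-site fit, reported as pKi.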

[6] = biological target: T2, Alpha-2B adrenergic receptor (Homo sapiens); assay: Antagonist activity at human alpha2B adrenoceptor expressed in CHO cells assessed as effect on agonist-induced extracellular acidification by microphysiometry; assay type: functional, cell-based; how it was run: as §1
[7] = biological target: T6, Alpha-2C adrenergic receptor (Homo sapiens, UniProt P18825); assay: Displacement of [3H]RX821002 from human Alpha-2C adrenoceptor expressed in CHO cells; assay type: cell-based; how it was run: as §2
T6 sequence (P18825 whole entry): T1 sequence (whole entry)

[8] = biological target: T6, Alpha-2C adrenergic receptor; assay: Agonist activity at human Alpha-2C adrenoceptor expressed in CHO cells assessed as induction of extracellular acidification by microphysiometry; assay type: functional, cell-based
How it was run: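 Cytosensor microphysiometry on CHO cells stably expressing one human α2-AR subtype, seeded at 3 × 10⁵ cells/cup and grown 24 h at 37 °C. Cells were perfused with bicarbonate-free DMEM and exposed to agonist for 4 min, with 30 min washes between exposures. The read-out is the change in acidification rate: peak after agonist minus the mean of three prior readings. Mean ± SEM, 3–6 experiments.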

Mus musculus [9] = assay: Enhancement of morphine-induced analgesic effect in CD1 mouse at 0.05 mg/kg, ip administered 15 mins before morphine dosing measured 30 to 240 mins post morphine challenge by radiant heat tail flick test; assay type: functional, organism-based; set-up: dose 0.05 mg/kg
How it was run: (§3)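 Male CD-1 mice (25–35 g) received test agent 0.05 mg/kg ip or vehicle 15 min before morphine 5 mg/kg sc. Radiant-heat tail-flick to the lower third of the tail; baseline latency (2–3 s) is the mean of two trials. Latencies were read at 30, 60, 90, 120 and 240 min and expressed as %MPE. 7–8 mice per group, mean ± SEM.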

Mus musculus [10] = assay: Analgesic effect in CD1 mouse at 0.05 mg/kg, ip by radiant heat tail flick test; assay type: functional, organism-based; set-up: dose 0.05 mg/kg; how it was run: as §3
Mus musculus [11] = assay: Enhancement of morphine-induced analgesic effect in CD1 mouse at 0.05 mg/kg, ip administered 15 mins before morphine dosing measured 30 to 240 mins post morphine challenge in presence of Alpha-2C adrenergic receptor antagonist yohimbine by radiant heat tail flick test; assay type: functional, organism-based; set-up: dose 0.05 mg/kg
How it was run: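 Male CD-1 mice got yohimbine 1.250 mg/kg ip 15 min before test agent (0.05 mg/kg ip). Test agent was given 15 min before morphine 5 mg/kg sc. Radiant-heat tail-flick latency was read 30–240 min after morphine and expressed as %MPE.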

Mus musculus [12] = assay: Reduction in morphine tolerance acquisition in CD1 mouse assessed as morphine analgesic effect incidence at 0.05 mg/kg, ip administered as single dose 15 mins before last morphine dosing on test day post morphine challenge by radiant heat tail flick test; assay type: functional
How it was run: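 Tolerance was induced in male CD-1 mice with morphine 10 mg/kg sc twice daily at 12 h intervals for 5 days. On day 5, test agent 0.05 mg/kg ip was given once, 15 min before the last morphine injection. Tail-flick antinociception was read 30 min after that injection and expressed as %MPE, with day 1 vs day 5 compared.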

Mus musculus [13] = assay: Reduction in morphine dependence expression in CD1 mouse assessed as decrease in expression of naloxone-precipitated withdrawal syndrome at 0.05 mg/kg, ip administered as single dose […] on test day post morphine challenge […]; assay type: functional, organism-based; set-up: dose 0.05 mg/kg
Mus musculus [14] = assay: Toxicity in CD1 mouse assessed as effect on sleep duration at 0.05 mg/kg, ip by pentobarbital sodium induced sleep time assay; assay type: organism-based; set-up: dose 0.05 mg/kg, route intraperitoneal; conditions: in vivo
How it was run: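 Male CD-1 mice (n = 10 per group) were given test agent 0.05 mg/kg or vehicle, then sodium pentobarbital 50 mg/kg ip 15 min later. Sleep duration, the time from loss to regain of the righting reflex, was recorded in seconds. Mean ± SEM.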

Mus musculus [15] = assay: Reduction in morphine tolerance acquisition in CD1 mouse assessed as morphine analgesic effect incidence at 0.05 mg/kg, ip bid administered 15 mins before last morphine dosing by radiant heat tail flick test; assay type: functional, organism-based; set-up: dose 0.05 mg/kg
Mus musculus [16] = assay: Reduction in morphine dependence expression in CD1 mouse assessed as decrease in expression of naloxone-precipitated withdrawal syndrome at 0.05 mg/kg, ip bid administered 15 mins before last morphine dosing […]; assay type: functional, organism-based; set-up: dose 0.05 mg/kg
How it was run: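 In male CD-1 mice, morphine 10 mg/kg sc was given twice daily at 12 h intervals for 6 days, with test agent 0.05 mg/kg ip 15 min before each morphine dose. Jumping was counted, and somatic signs were scored as the sum of rearing, forepaw tremor and teeth chatter. Blind observers; mean ± SEM.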

[17] = biological target: T5, Alpha-2B adrenergic receptor; assay: Agonist activity at human alpha2B adrenoceptor expressed in CHO cells assessed as induction of extracellular acidification by microphysiometry
[18] = biological target: T3, Alpha-2A adrenergic receptor; assay: Agonist activity at human alpha2A adrenoceptor expressed in CHO cells assessed as induction of extracellular acidification by microphysiometry; assay type: functional, cell-based
How it was run: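 CHO cells stably expressing human α2A-AR were seeded at 3 × 10⁵ cells/cup and held 24 h at 37 °C under 5% CO₂. They were then perfused at 100 μL/min with bicarbonate-free DMEM containing glutamine and NaCl. Agonist exposure lasted 4 min, with 30 min washes between exposures.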

## CC(Oc1ccccc1-c1ccsc1)C1=NCCN1 (racemic)
[1]
  Intrinsic activity: 0.85
[2]
  pEC50: inactive

## C[C@H](Oc1ccccc1-c1cccc(O)c1)C1=NCCN1
[3]
  Ki: 97.7 nM
[4]
  pKb: 6
[5]
  Ki: 1000 nM
[6]
  pKb: 5.5
[7]
  Ki: 112 nM
[8]
  EC50: 2510 nM
[1]
  Intrinsic activity: 0.65

## C[C@@H](Oc1ccccc1-c1cccc(O)c1)C1=NCCN1
[3]
  Ki: 39.8 nM
[4]
  pKb: 6.4
[5]
  Ki: 316 nM
[6]
  pKb: 5.67
[7]
  Ki: 31.6 nM
[8]
  EC50: 25.1 nM
[1]
  Intrinsic activity: 1

## C=CCc1ccccc1O[C@H](C)C1=NCCN1
[4]
  pKb: 7.4
[5]
  Ki: 562 nM
[7]
  Ki: 178 nM
[8]
  EC50: 186 nM
[1]
  Intrinsic activity: 0.5
Mus musculus [9]
  Activity: Active
Mus musculus [10]
  Activity: inactive
Mus musculus [11]
  Activity: inactive
Mus musculus [12]
  Activity: inactive
Mus musculus [13]
  Activity: Active
Mus musculus [14]
  Activity: Non-toxic
Mus musculus [15]
  Activity: Active
Mus musculus [16]
  Activity: Active
[2]
  pEC50: inactive

## C[C@@H](Oc1ccccc1C1CC1)C1=NCCN1
[3]
  Ki: 44.7 nM
[4]
  pKb: 6.9
[5]
  Ki: 562 nM
[7]
  Ki: 126 nM
[8]
  EC50: 126 nM
[1]
  Intrinsic activity: 0.5
Mus musculus [9]
  Activity: Active
Mus musculus [10]
  Activity: inactive
[2]
  pEC50: inactive

## C=CCc1ccccc1O[C@@H](C)C1=NCCN1
[4]
  pKb: 7.8
[5]
  Ki: 398 nM
[17]
  EC50: 1000 nM
[7]
  Ki: 70.8 nM
[8]
  EC50: 25.1 nM
[1]
  Intrinsic activity: 0.9
Mus musculus [9]
  Activity: Active
Mus musculus [10]
  Activity: inactive
Mus musculus [11]
  Activity: inactive
Mus musculus [12]; route intraperitoneal
  Activity: 22%
Mus musculus [13]
  Activity: Active
Mus musculus [14]
  Activity: Non-toxic
Mus musculus [15]
  Activity: Active
Mus musculus [16]
  Activity: Active

## C[C@@H](Oc1ccccc1-c1ccsc1)C1=NCCN1
[3]
  Ki: 166 nM
[18]
  EC50: 3160 nM
[5]
  Ki: 708 nM
[7]
  Ki: 316 nM
[8]
  EC50: 100 nM
[1]
  Intrinsic activity: 0.7
[2]
  pEC50: inactive

## CC(Oc1ccccc1-c1ccccc1)C1=NCCN1 (racemic)
[1]
  Intrinsic activity: 0.8

## C[C@H](Oc1ccccc1C1CC1)C1=NCCN1
[3]
  Ki: 20.9 nM
[4]
  pKb: 7.7
[5]
  Ki: 263 nM
[17]
  EC50: 3160 nM
[7]
  Ki: 63.1 nM
[8]
  EC50: 35.5 nM
[1]
  Intrinsic activity: 0.9
Mus musculus [9]
  Activity: Active
Mus musculus [10]
  Activity: inactive

## CC(Oc1ccccc1-c1cccc([N+](=O)[O-])c1)C1=NCCN1 (racemic)
[4]
  pKb: 6.8
[6]
  pKb: 5.9
[1]
  Intrinsic activity: 0.6
